From ChEMBL document CHEMBL3763019, “Discovery of benzenesulfonamide derivatives as potent PI3K/mTOR dual inhibitors with in vivo efficacies against hepatocellular carcinoma” (Bioorg Med Chem, 2016)

Legend:
[1] = Antiproliferative activity against human NCI-ADR-RES cells incubated for 48 hrs by sulforhodamine B assay; type: functional
Outline: (§1)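 Run externally by the US National Cancer Institute as part of its 60 human cancer cell line cytotoxicity screen (NCI-60).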

A498 = experiment: Antiproliferative activity against human A498 cells incubated for 48 hrs by sulforhodamine B assay; type: functional; settings: A498, 48 h; outline: as §1
[2] = Antiproliferative activity against human Hs 578T cells incubated for 48 hrs by sulforhodamine B assay; type: functional
MDA-MB-468 = experiment: Antiproliferative activity against human MDA-MB-468 cells incubated for 48 hrs by sulforhodamine B assay; type: functional; settings: MDA-MB-468, 48 h; outline: as §1
[3] = target: Serine/threonine-protein kinase mTOR (Homo sapiens, UniProt P42345); experiment: Inhibition of insulin-stimulated mTOR phosphorylation in human A549 cells after 30 mins by Western blot analysis; type: cell-based
Outline: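 A549 cells were insulin-stimulated for 2 h, then exposed to four compound concentrations for 30 min. Lysis was in ice-cold RIPA buffer, protein was quantified by BCA, and lysates were run on 10% SDS-PAGE and transferred to nitrocellulose. Detection was by infrared imaging, with β-actin as loading control.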

[4] = Cytotoxicity against human Bel7404 cells after 72 hrs by MTT assay; type: functional, cell-based; settings: BEL-7404, 72 h
Outline: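 Log-phase cells at 40,000–50,000 cells/mL in DMEM with 10% FBS and antibiotics were seeded and cultured overnight at 37 °C, 5% CO₂. Compounds were diluted in DMSO/PBS from 10^-4 to 10^-9 M and applied for 72 h. MTT (5 mg/mL stock) was then added for 4 h and absorbance read at 570 nm. IC50 came from nonlinear regression on triplicate wells, averaged.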

[5] = target: Phosphatidylinositol 4,5-bisphosphate 3-kinase catalytic subunit gamma isoform (Homo sapiens, UniProt P48736); experiment: Inhibition of PI3K-gamma (unknown origin) at 10 nM after 40 mins by ADP-Glo luminescent kinase assay
Outline: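 Final enzyme was PI3Kβ 4.8 nM and PI3Kγ 7.6 nM. ADP-Glo reagent stopped the reaction (40 min), then detection reagent was added (60 min) and luminescence read. Percent inhibition was derived from RLU.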

[6] = Antiproliferative activity against human HL-60(TB) cells incubated for 48 hrs by sulforhodamine B assay; type: functional; settings: HL-60, 48 h
A549 = experiment: Antiproliferative activity against human A549 cells incubated for 48 hrs by sulforhodamine B assay; type: functional; settings: A549, 48 h; outline: as §1
[7] = read-out: pLC50 (the source's name) (converted)

Sequence of Phosphatidylinositol 4,5-bisphosphate 3-kinase catalytic subunit gamma isoform (P48736 whole entry, looked up, canonical isoform): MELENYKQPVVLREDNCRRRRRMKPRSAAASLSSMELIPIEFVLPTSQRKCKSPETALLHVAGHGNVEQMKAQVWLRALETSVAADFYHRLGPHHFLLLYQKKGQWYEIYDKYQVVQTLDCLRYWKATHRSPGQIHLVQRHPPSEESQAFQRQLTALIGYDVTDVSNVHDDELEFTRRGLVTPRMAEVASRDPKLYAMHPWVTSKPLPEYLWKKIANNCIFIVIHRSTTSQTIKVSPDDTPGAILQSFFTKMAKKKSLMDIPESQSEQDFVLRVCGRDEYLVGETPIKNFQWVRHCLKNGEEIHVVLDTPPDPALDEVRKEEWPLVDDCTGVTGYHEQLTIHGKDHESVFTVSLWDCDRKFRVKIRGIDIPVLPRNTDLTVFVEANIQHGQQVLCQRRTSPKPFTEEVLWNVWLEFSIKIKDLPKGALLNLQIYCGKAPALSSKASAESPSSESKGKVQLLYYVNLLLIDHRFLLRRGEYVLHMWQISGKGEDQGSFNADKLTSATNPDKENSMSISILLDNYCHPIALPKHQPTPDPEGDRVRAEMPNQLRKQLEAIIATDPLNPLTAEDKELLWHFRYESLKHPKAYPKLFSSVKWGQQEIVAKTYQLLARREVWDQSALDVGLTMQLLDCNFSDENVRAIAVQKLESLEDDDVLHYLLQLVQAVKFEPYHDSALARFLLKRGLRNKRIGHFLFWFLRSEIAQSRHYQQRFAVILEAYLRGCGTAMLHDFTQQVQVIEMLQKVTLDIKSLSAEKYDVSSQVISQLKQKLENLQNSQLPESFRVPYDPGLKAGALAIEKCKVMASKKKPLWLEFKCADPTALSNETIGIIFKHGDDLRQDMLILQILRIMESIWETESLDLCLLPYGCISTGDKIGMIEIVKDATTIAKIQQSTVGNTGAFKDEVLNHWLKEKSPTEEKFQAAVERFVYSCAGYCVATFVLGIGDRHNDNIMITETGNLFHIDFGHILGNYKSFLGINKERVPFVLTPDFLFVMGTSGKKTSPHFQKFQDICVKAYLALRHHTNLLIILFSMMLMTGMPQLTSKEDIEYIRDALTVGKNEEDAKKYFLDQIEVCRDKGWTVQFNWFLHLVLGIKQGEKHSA

COc1ncc(-c2ccc3nccc(C#CCN4CCN(S(C)(=O)=O)CC4)c3c2)cc1NS(=O)(=O)c1ccc(F)cc1F
GI50 [1]: 0.355 µM
CC50 [1, 7]: 79.4 µM
TGI ([1]; read-out: pTGI (converted)): 12 µM
GI50 (A498): 0.0372 µM
CC50 (A498; [7]): 2.19 µM
TGI (A498; read-out: pTGI (converted)): 0.245 µM
GI50 [2]: 0.0186 µM
CC50 [2, 7]: > 100 µM
GI50 (MDA-MB-468): 0.017 µM
CC50 (MDA-MB-468; [7]): 1.38 µM
TGI (MDA-MB-468; read-out: pTGI (converted)): 0.0851 µM
inhibition [3]: Dose-dependent effect
IC50 [4]: 0.02 µM
inhibition [5]: 95%
GI50 [6]: 0.0195 µM
CC50 [6, 7]: > 100 µM
TGI ([6]; read-out: pTGI (converted)): 1.45 µM
GI50 (A549): 0.0724 µM
CC50 (A549; [7]): 44.7 µM
TGI (A549; read-out: pTGI (converted)): 5.5 µM
